This is an account of results in ChEMBL document CHEMBL2203147 (ACS Med Chem Lett, 2011).

Data set [1] can be described thus: Displacement of [3H]SCH 23390 from Sprague-Dawley rat dopamine D1-like receptor after 90 mins.
Data set [2] is filed under the species Rattus norvegicus. The data set can be described thus: Selectivity ratio of Ki for Sprague-Dawley rat dopamine D1-like receptor to Ki for Sprague-Dawley rat dopamine D3 receptor.
Data set [3] is filed under the species Rattus norvegicus. The data set can be described thus: Selectivity ratio of Ki for Sprague-Dawley rat dopamine D2-like receptor to Ki for Sprague-Dawley rat dopamine D3 receptor.
In the next data set the target is D(2) dopamine receptor (Rattus norvegicus, UniProt P61169). The data set can be described thus: Displacement of [3H]Spiperone from Sprague-Dawley rat dopamine D2-like receptor after 90 mins.
The target of the next data set is D(3) dopamine receptor (Rattus norvegicus, UniProt P19020). Description: Displacement of [3H]R(+)-7-OH-DPAT from Sprague-Dawley rat dopamine D3 receptor after 90 mins.
Data set [4] can be described thus: Aqueous solubility of the compound. The format is physicochemical.
Data set [5] addresses D(1A) dopamine receptor (Homo sapiens) (UniProt P21728). The data set can be described thus: Displacement of [3H]SCH-23390 from human cloned dopamine D1 receptor expressed in LhD1 cells at 10000 nM after 60 mins by scintillation counter. The format is cell-based.
Data set [6] deals with Rattus norvegicus. The data set can be described thus: Induction of yawning in Sprague-Dawley rat at 0.01 to 10 mg/kg, sc after 60 mins. The format is functional, organism-based.
Data set [7] is filed under the species Rattus norvegicus. Conditions: Sprague-Dawley, 10 mg/kg.
Data set [8] has as its system Rattus norvegicus. Description: Induction of yawning in sc dosed Sprague-Dawley rat after 60 mins. The format is functional, organism-based.
In data set [9] the target is D(3) dopamine receptor (Homo sapiens) (UniProt P35462). Description: Agonist activity at human dopamine D3 receptor expressed in CHOp cells assessed as […] quinpirole-induced mitogenesis after 24 hrs relative to quinpirole. The format is functional, cell-based. In outline:
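Mitogenesis functional assay on cloned human D3 receptor expressed in CHO cells. Quinpirole serves as the standard D3 agonist control. Readouts are EC50 and maximal stimulation, expressed as a percentage of the quinpirole maximum.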

Data set [10] relates to Rattus norvegicus. Description: Induction of yawning in Sprague-Dawley rat at 10 mg/kg, sc pre-treated with 1 mg/kg D2 receptor antagonist L-741,626 measured 30 mins post dose. The format is functional, organism-based. In outline: (§1)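 The selective antagonist (D3: SB-277011A; D2: L-741,626) was given before the subcutaneous agonist dose. Yawning was then scored in rats.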

Data set [11] has as its system Rattus norvegicus. The data set can be described thus: Induction of yawning in Sprague-Dawley rat at 1 mg/kg, sc after 60 mins. The format is functional, organism-based. The arrangement: dose 1 mg/kg.
The subject of data set [12] is Rattus norvegicus. The data set can be described thus: Induction of hypothermia in Sprague-Dawley rat at 3.2 mg/kg, sc after 60 mins. The arrangement: dose 3.2 mg/kg. The format is functional, organism-based. Put shortly:
(§2)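 Readout is the change in core body temperature in rats after subcutaneous agonist dosing. Statistical significance was assessed at P < 0.05, 0.005 and 0.001.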

Data set [13] relates to Rattus norvegicus. The data set can be described thus: Induction of hypothermia in Sprague-Dawley rat at 10 mg/kg, sc after 60 mins. The arrangement: dose 10 mg/kg. The format is functional, organism-based. Put shortly:
as §2

For data set [14], the system named is Rattus norvegicus. Description: Induction of hypothermia in Sprague-Dawley rat at 10 mg/kg, sc pre-treated with 1 mg/kg D2 receptor antagonist L-741,626 measured 30 mins post dose.
In data set [15] the test system is Rattus norvegicus. Description: Induction of yawning in Sprague-Dawley rat at 1 mg/kg, sc pre-treated with 32 mg/kg D3 receptor antagonist SB-277011A measured 30 mins post dose. The class given is functional, organism-based. In outline:
as §1

The subject of data set [16] is Rattus norvegicus. Description: Induction of yawning in Sprague-Dawley rat at 1 mg/kg, sc pre-treated with 1 mg/kg D2 receptor antagonist L-741,626 measured 30 mins post dose. The format is functional, organism-based. Put shortly:
as §1

The test system of data set [17] is Rattus norvegicus. The data set can be described thus: Induction of yawning in Sprague-Dawley rat at 10 mg/kg, sc pre-treated with 32 mg/kg D3 receptor antagonist SB-277011A measured 30 mins post dose. The class given is functional, organism-based. In outline: as §1
Data set [18] relates to Rattus norvegicus. The data set can be described thus: Induction of yawning in Sprague-Dawley rat at 0.01 mg/kg, sc after 60 mins. The class given is functional, organism-based. The arrangement: dose 0.01 mg/kg.
Data set [19] relates to Rattus norvegicus. Description: Induction of yawning in Sprague-Dawley rat at 0.1 to 10 mg/kg, sc after 60 mins. The format is functional, organism-based.
For data set [20], the species on record is Rattus norvegicus. Conditions: Sprague-Dawley, 0.32 mg/kg.
Data set [21] is filed under the species Rattus norvegicus. Conditions: Sprague-Dawley, 10 mg/kg. This is another data set of the same source.

Calls of active or inactive are those of the source. The rule behind the calls is not given here.

Sequence of D(2) dopamine receptor (P61169 whole entry): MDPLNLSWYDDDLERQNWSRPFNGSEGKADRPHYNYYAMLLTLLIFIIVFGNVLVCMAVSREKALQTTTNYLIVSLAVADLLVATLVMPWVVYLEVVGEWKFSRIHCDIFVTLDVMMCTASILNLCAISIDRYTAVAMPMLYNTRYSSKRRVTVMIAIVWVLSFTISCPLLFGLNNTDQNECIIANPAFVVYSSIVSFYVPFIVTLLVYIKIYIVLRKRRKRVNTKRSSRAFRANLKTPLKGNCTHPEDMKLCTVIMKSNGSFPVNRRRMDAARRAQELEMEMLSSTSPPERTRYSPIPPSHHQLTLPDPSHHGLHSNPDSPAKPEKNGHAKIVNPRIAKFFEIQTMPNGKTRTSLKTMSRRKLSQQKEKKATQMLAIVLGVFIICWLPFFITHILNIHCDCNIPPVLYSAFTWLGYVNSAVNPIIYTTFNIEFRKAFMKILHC
Sequence of D(3) dopamine receptor (P19020 whole entry): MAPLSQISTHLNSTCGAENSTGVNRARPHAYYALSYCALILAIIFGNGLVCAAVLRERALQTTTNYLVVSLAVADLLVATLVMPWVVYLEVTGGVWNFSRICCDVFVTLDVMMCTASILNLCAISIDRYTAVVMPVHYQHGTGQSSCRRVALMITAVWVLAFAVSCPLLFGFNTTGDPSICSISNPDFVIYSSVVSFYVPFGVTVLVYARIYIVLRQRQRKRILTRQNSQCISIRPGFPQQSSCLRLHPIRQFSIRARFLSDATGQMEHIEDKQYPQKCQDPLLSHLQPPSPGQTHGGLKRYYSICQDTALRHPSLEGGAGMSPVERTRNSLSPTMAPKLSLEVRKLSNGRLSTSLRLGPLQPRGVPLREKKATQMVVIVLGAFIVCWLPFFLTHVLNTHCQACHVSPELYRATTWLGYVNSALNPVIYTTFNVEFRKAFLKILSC
Sequence of D(1A) dopamine receptor (Homo sapiens) (P21728 whole entry): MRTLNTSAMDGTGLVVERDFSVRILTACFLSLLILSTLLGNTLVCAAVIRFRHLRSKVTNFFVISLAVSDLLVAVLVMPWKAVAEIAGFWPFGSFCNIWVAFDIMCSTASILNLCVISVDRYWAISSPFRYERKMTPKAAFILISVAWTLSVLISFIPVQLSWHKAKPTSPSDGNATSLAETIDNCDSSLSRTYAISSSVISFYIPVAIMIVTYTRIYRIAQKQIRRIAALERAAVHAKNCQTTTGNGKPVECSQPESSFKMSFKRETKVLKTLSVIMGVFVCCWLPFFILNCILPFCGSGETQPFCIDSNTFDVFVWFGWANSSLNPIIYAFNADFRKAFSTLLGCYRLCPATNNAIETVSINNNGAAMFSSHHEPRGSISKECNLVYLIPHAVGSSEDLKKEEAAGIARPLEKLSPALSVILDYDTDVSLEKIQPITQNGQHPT
Sequence of D(3) dopamine receptor (Homo sapiens) (P35462 whole entry): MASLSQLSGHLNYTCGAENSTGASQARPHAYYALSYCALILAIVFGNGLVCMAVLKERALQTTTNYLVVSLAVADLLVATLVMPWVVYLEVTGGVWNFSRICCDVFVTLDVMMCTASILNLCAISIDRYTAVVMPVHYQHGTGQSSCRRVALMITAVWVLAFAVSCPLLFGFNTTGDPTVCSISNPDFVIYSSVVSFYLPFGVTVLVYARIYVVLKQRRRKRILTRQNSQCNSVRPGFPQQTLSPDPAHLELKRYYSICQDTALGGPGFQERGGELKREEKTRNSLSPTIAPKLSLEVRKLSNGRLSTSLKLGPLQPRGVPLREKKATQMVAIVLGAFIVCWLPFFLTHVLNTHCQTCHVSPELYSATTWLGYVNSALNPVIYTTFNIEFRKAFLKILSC

With `CCCN(CC[C@H]1C[C@@H](NC(=O)c2ccc3ccccc3c2)C1)[C@H]1CCc2nc(N)sc2C1`, the Ki in data set [1] was determined as 3.06 µM; at D(2) dopamine receptor, 0.564 µM; on D(3) dopamine receptor it was 0.00035 µM. Besides, the results for the Ratio Ki in the data set listed under Rattus norvegicus [2] and in the data set listed under Rattus norvegicus [3] were 8820 and 1630, respectively.
In [4], `CCCN(CC[C@]1(O)C[C@H](NC(=O)c2ccc3ccccc3c2)C1)[C@H]1CCc2nc(N)sc2C1.Cl` showed a solubility above 100 mg/mL. The result (in data set [5]; with Rattus norvegicus [12]; with Rattus norvegicus [15]; in the data set on Rattus norvegicus [17]) was inactive. In addition, the result with Rattus norvegicus [6], in the data set with Rattus norvegicus [10], in the data set with Rattus norvegicus [11], in the data set with Rattus norvegicus [13], with Rattus norvegicus [14] and with Rattus norvegicus [16] was Active. The result with Rattus norvegicus [18] was Active. For the same molecule, in the data set listed under Rattus norvegicus [7], the deltaT stood at 0.75 °C. In addition, the Activity result with Rattus norvegicus [8] is “Dose-dependent effect”. For the same molecule, the Emax in data set [9] is 103%.
`CCCN(CC[C@H]1CC[C@H](NC(=O)c2ccc3ccccc3c2)CC1)[C@H]1CCc2nc(N)sc2C1` showed a Ki in [1] above 5 µM. This molecule had a solubility in data set [4] above 50 mg/mL.
Consider `CCCN(CC[C@]1(O)C[C@@H](NC(=O)c2ccc3ccccc3c2)C1)[C@H]1CCc2nc(N)sc2C1.Cl`, for which the solubility in data set [4] is above 100 mg/mL. In addition, the Activity result with Rattus norvegicus [8] is “Dose-dependent effect”. Besides, the outcome in the data set with Rattus norvegicus [11] and with Rattus norvegicus [19] was Active.
For the molecule `CCCN(CC[C@]1(O)CC[C@H](NC(=O)c2ccc3ccccc3c2)CC1)[C@H]1CCc2nc(N)sc2C1`, the Ki came to 14.1 µM in data set [1], 3.55 µM at D(2) dopamine receptor and 0.00093 µM at D(3) dopamine receptor. In addition, the Ratio Ki worked out at 15100 in the data set filed under Rattus norvegicus [2] and 3820 in the data set filed under Rattus norvegicus [3].
Taken in the same sequence, the figures for `CCCN(CC[C@]1(O)CC[C@@H](NC(=O)c2ccc3ccccc3c2)CC1)[C@H]1CCc2nc(N)sc2C1` were 11.6 µM, 1.63 µM, 0.0016 µM, 7370 and 1040.
`CCCN[C@H]1CCc2nc(N)sc2C1` [PRAMIPEXOLE]: the values for the Ki (in data set [1]; at D(3) dopamine receptor) were above 10 µM and 0.00045 µM, respectively. Besides, the deltaT in the data set filed under Rattus norvegicus [20] was found to be 0.75 °C. For the same molecule, in the data set on Rattus norvegicus [8], the Activity result is “Dose-dependent effect”. The outcome in the data set with Rattus norvegicus [13] was Active. The inhibition entry in the data set listed under Rattus norvegicus [21] is “Active”.
For `CCCN(CC[C@H]1CC[C@H](NC(=O)/C=C/c2ccccc2)CC1)[C@H]1CCc2nc(N)sc2C1`, the solubility in data set [4] was above 50 mg/mL.
With `CCCN(CC[C@H]1C[C@H](NC(=O)c2ccc3ccccc3c2)C1)[C@H]1CCc2nc(N)sc2C1`, the Ki in data set [1] came out at 6.12 µM; at D(2) dopamine receptor, 0.584 µM; at D(3) dopamine receptor, 0.00041 µM. Besides, the results for the Ratio Ki in the data set listed under Rattus norvegicus [2] and in the data set listed under Rattus norvegicus [3] were 14800 and 1420, respectively.
